Source: ChEMBL document CHEMBL1208768, “Synthesis, selective anti-Helicobacter pylori activity, and cytotoxicity of novel N-substituted-2-oxo-2H-1-benzopyran-3-carboxamides” (Bioorg Med Chem Lett, 2010)
Converted amounts (≈) assume the structure as drawn. The source made the active and inactive calls. No cut-off for these calls is given here.

Legend:
Enterobacter = experiment: Antibacterial activity against Enterobacter after 18 to 22 hrs by broth microdilution method; assay type: functional
Outline: (§1)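 Clinical respiratory-tract isolates from patients, subcultured for purity and identified conventionally. Broth microdilution per NCCLS in Mueller–Hinton II broth; each plate had growth controls (bacteria, no compound) and medium-only controls. Incubation 18–22 h at 35 °C. MIC taken as the lowest concentration giving complete growth inhibition by unaided eye.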

Staphylococcus hominis = experiment: Antibacterial activity against Staphylococcus hominis after 18 to 22 hrs by broth microdilution method; assay type: functional; outline: as §1
Helicobacter pylori [1] = experiment: Antibacterial activity against metronidazole-resistant Helicobacter pylori NCTC 11637 after 72 hrs by agar dilution method; assay type: functional; conditions: NCTC 11637, 72 h
Outline: (§2)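 H. pylori clinical isolates (ATCC 43504 control each session) stored at -80 °C and subcultured twice on Columbia agar with 10% horse serum and 0.25% yeast extract. Suspensions of 0.5 McFarland were spotted by Steer's replicator at about 5 × 10⁵ CFU/spot onto agar with twofold compound dilutions. Plates were incubated 72 h at 37 °C in 10% CO₂. MIC was the lowest concentration without visible growth.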

[Candida] sake = Antifungal activity against Candida sake after 24 hrs by broth microdilution method; assay type: functional; conditions: Fermentozyma sake
Outline: (§3)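 Candida isolates from respiratory-tract specimens, tested by NCCLS broth microdilution in Sabouraud dextrose broth. Serial compound dilutions inoculated to 10³/mL, with fungus-only and medium-only controls. Incubated 24 h at 37 °C. MIC was the lowest concentration with complete visible growth inhibition.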

Enterococcus faecalis = experiment: Antibacterial activity against Streptococcus faecalis after 18 to 22 hrs by broth microdilution method; assay type: functional; outline: as §1
Proteus vulgaris = experiment: Antibacterial activity against Proteus vulgaris after 18 to 22 hrs by broth microdilution method; assay type: functional; outline: as §1
[2] = Cytotoxicity against human EAhy926 cells assessed as cell survival at 50 ug/mL after 24 hrs by trypan blue exclusion assay; assay type: cell-based, EA.hy 926; conditions: read-out: Survival
Outline: (§4)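 EAhy cells in DMEM (high glucose) with 10% FBS, at 1 × 10⁵/mL in exponential growth and 60–70% confluent, were exposed 24 h at 37 °C to compounds from DMSO stocks (final DMSO ≤0.5%). Controls were cells alone or with DMSO, and 1 mM sodium nitroprusside as positive control. Cells were scraped, mixed 1:1 with 0.4% Trypan blue and counted on a hemocytometer by two operators. Result given as % viable cells.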

[3] = Cytotoxicity against human EAhy926 cells assessed as cell survival at 5 ug/mL after 24 hrs by trypan blue exclusion assay; assay type: cell-based, EA.hy 926; conditions: read-out: Survival; outline: as §4
AGS [4] = experiment: Antiinflammatory activity in human AGS cells assessed as inhibition of IL-8 production at 5 ug/mL after 24 hrs; assay type: functional, cell-based
Outline: (§5)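 AGS gastric adenocarcinoma cells were grown in F-12K with 10% FBS. They were seeded at 1 × 10⁵/mL for 24 h, preincubated 1 h with compound at 5 or 0.5 µg/mL, then exposed to H. pylori.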

Helicobacter pylori [5] = experiment: Antibacterial activity against metronidazole-resistant Helicobacter pylori isolate 1 after 72 hrs by agar dilution method; assay type: functional; conditions: isolate 1, 72 h; outline: as §2
Helicobacter pylori [6] = experiment: Antibacterial activity against metronidazole-resistant Helicobacter pylori isolate 8 after 72 hrs by agar dilution method; assay type: functional; conditions: isolate 8, 72 h; outline: as §2
Helicobacter pylori [7] = experiment: Antibacterial activity against metronidazole-resistant Helicobacter pylori isolate 20 after 72 hrs by agar dilution method; assay type: functional; conditions: isolate 20, 72 h; outline: as §2
[8] = Cytotoxicity against human EAhy926 cells assessed as cell survival at 0.5 ug/mL after 24 hrs by MTT assay; assay type: cell-based, EA.hy 926; conditions: read-out: Survival
[9] = system: Staphylococcus epidermidis; experiment: Antibacterial activity against Staphylococcus epidermidis after 18 to 22 hrs by broth microdilution method; assay type: functional; outline: as §1
Pichia kudriavzevii = experiment: Antifungal activity against Candida krusei after 24 hrs by broth microdilution method; assay type: functional; outline: as §3
AGS [10] = experiment: Antiinflammatory activity in human AGS cells assessed as inhibition of IL-8 production at 0.5 ug/mL after 24 hrs; assay type: functional, cell-based; outline: as §5
Helicobacter pylori [11] = experiment: Antibacterial activity against metronidazole-resistant Helicobacter pylori isolate 18 after 72 hrs by agar dilution method; assay type: functional; conditions: isolate 18, 72 h; outline: as §2
[12] = Cytotoxicity against human EAhy926 cells assessed as cell survival at 0.5 ug/mL after 24 hrs by trypan blue exclusion assay; assay type: cell-based, EA.hy 926; conditions: read-out: Survival; outline: as §4
Helicobacter pylori [13] = experiment: Antibacterial activity against Helicobacter pylori ATCC 43504 clinical isolates after 72 hrs by agar dilution method; assay type: functional; conditions: ATCC 43504, 72 h
Outline: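 Agar dilution per NCCLS. Twenty clinical strains from duodenal ulcer or gastritis patients, with ATCC 43504 as control in each session, were subcultured twice on Columbia agar plus 10% horse serum and 0.25% yeast extract (72 h, 37 °C, 10% CO₂). Inoculum of 0.5 McFarland in Wilkins Chalgren broth, about 5 × 10⁵ CFU/spot by Steer's replicator. Plates held twofold compound dilutions down to 0.0039 µg/mL and were incubated 72 h at 37 °C, 10% CO₂. MIC was the lowest concentration inhibiting visible growth.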

Candida albicans = experiment: Antifungal activity against Candida albicans after 24 hrs by broth microdilution method; assay type: functional; outline: as §3
[14] = Cytotoxicity against human EAhy926 cells assessed as cell survival at 0.05 ug/mL after 24 hrs by trypan blue exclusion assay; assay type: cell-based, EA.hy 926; conditions: read-out: Survival; outline: as §4
Klebsiella pneumoniae = experiment: Antibacterial activity against Klebsiella pneumoniae after 18 to 22 hrs by broth microdilution method; assay type: functional; outline: as §1
AGS (Homo sapiens) = experiment: Cytotoxicity against human AGS cells assessed as cell survival at 50 ug/mL after 24 hrs by MTT assay
Citrobacter freundii = experiment: Antibacterial activity against Citrobacter freundii after 18 to 22 hrs by broth microdilution method; assay type: functional; outline: as §1
Klebsiella aerogenes = experiment: Antibacterial activity against Enterobacter aerogenes after 18 to 22 hrs by broth microdilution method; assay type: functional; outline: as §1
[15] = system: Staphylococcus haemolyticus; experiment: Antibacterial activity against Staphylococcus haemolyticus after 18 to 22 hrs by broth microdilution method; assay type: functional; outline: as §1
Klebsiella oxytoca = experiment: Antibacterial activity against Klebsiella oxytoca after 18 to 22 hrs by broth microdilution method; assay type: functional; outline: as §1
Staphylococcus aureus = experiment: Antibacterial activity against Staphylococcus aureus after 18 to 22 hrs by broth microdilution method; assay type: functional; outline: as §1
Escherichia coli = experiment: Antibacterial activity against Escherichia coli after 18 to 22 hrs by broth microdilution method; assay type: functional; outline: as §1
[16] = Cytotoxicity against human EAhy926 cells assessed as cell survival at 5 ug/mL after 24 hrs by MTT assay; assay type: cell-based, EA.hy 926; conditions: read-out: Survival
[17] = Solubility of the compound in DMSO at 0.0039 to 128 ug/mL; assay type: physicochemical

Row | SMILES | MIC (Enterobacter) [µg/mL] | MIC (Staphylococcus hominis) [µg/mL] | MIC (Helicobacter pylori [1]) [µg/mL] | MIC ([Candida] sake) [µg/mL] | MIC (Enterococcus faecalis) [µg/mL] | MIC (Proteus vulgaris) [µg/mL] | viability at 24 h, 50 ug/mL [2] [%] | viability at 24 h, 5 ug/mL [3] [%] | inhibition (AGS [4]) | MIC [9] [µg/mL] | MIC (Pichia kudriavzevii) [µg/mL] | inhibition (AGS [10]) | MIC (Candida albicans) [µg/mL] | MIC (Klebsiella pneumoniae) [µg/mL] | MIC (Citrobacter freundii) [µg/mL] | MIC (Klebsiella aerogenes) [µg/mL] | MIC [15] [µg/mL] | MIC (Klebsiella oxytoca) [µg/mL] | MIC (Staphylococcus aureus) [µg/mL] | MIC (Escherichia coli) [µg/mL] | further results
1 | CCOC(=O)c1ccc(NC(=O)c2cc3cc(O)ccc3oc2=O)cc1 | > 128 | > 128 | 8 (≈ 22.6 µM) | > 128 | > 128 | > 128 | 77 | 80 | inactive | > 128 | > 128 | inactive | > 128 | > 128 | > 128 | > 128 | > 128 | > 128 | > 128 | > 128 | MIC (Helicobacter pylori [5]): 4 µg/mL (≈ 11.3 µM); MIC (Helicobacter pylori [6]): 2 µg/mL (≈ 5.66 µM); MIC (Helicobacter pylori [7]): 2 µg/mL (≈ 5.66 µM); viability at 24 h, 0.5 ug/mL [8]: 99%; MIC (Helicobacter pylori [11]): 8 µg/mL (≈ 22.6 µM); viability at 24 h, 0.5 ug/mL [12]: 83%; MIC50 (Helicobacter pylori [13]): 4 µg/mL (≈ 11.3 µM); MIC90 (Helicobacter pylori [13]): 8 µg/mL (≈ 22.6 µM); viability at 24 h, 0.05 ug/mL [14]: 93%; viability at 24 h, 50 ug/mL (AGS (Homo sapiens)): 82%; viability at 24 h, 5 ug/mL [16]: 99%
2 | Cc1ccc2oc(=O)c(C(=O)Nc3ccc(C(=O)O)cc3)cc2c1 | > 128 | > 128 | – | > 128 | > 128 | > 128 | – | – | inactive | > 128 | > 128 | inactive | > 128 | > 128 | > 128 | > 128 | > 128 | > 128 | > 128 | > 128 | solubility [17]: Insoluble
3 | CCOC(=O)c1ccc(NC(=O)c2cc3cc(Br)cc(Cl)c3oc2=O)cc1 | > 128 | > 128 | 16 (≈ 35.5 µM) | > 128 | > 128 | > 128 | 58 | 71 | inactive | > 128 | > 128 | inactive | > 128 | > 128 | > 128 | > 128 | > 128 | > 128 | > 128 | > 128 | MIC (Helicobacter pylori [5]): 8 µg/mL (≈ 17.8 µM); MIC (Helicobacter pylori [6]): 4 µg/mL (≈ 8.88 µM); MIC (Helicobacter pylori [7]): 8 µg/mL (≈ 17.8 µM); viability at 24 h, 0.5 ug/mL [8]: 98%; MIC (Helicobacter pylori [11]): 8 µg/mL (≈ 17.8 µM); viability at 24 h, 0.5 ug/mL [12]: 86%; MIC50 (Helicobacter pylori [13]): 8 µg/mL (≈ 17.8 µM); MIC90 (Helicobacter pylori [13]): 16 µg/mL (≈ 35.5 µM); viability at 24 h, 0.05 ug/mL [14]: 94%; viability at 24 h, 50 ug/mL (AGS (Homo sapiens)): 64%; viability at 24 h, 5 ug/mL [16]: 75%
4 | CCOC(=O)c1ccc(NC(=O)c2cc3ccc(OC)cc3oc2=O)cc1 | > 128 | > 128 | – | > 128 | > 128 | > 128 | – | – | inactive | > 128 | > 128 | inactive | > 128 | > 128 | > 128 | > 128 | > 128 | > 128 | > 128 | > 128 | solubility [17]: Insoluble
5 | CCOC(=O)c1ccc(NC(=O)c2cc3cc([N+](=O)[O-])ccc3oc2=O)cc1 | > 128 | > 128 | – | > 128 | > 128 | > 128 | – | – | inactive | > 128 | > 128 | inactive | > 128 | > 128 | > 128 | > 128 | > 128 | > 128 | > 128 | > 128 | solubility [17]: Insoluble
6 | CCOC(=O)c1ccc(NC(=O)c2cc3ccc(O)cc3oc2=O)cc1 | > 128 | > 128 | 8 (≈ 22.6 µM) | > 128 | > 128 | > 128 | 64 | 92 | inactive | > 128 | > 128 | inactive | > 128 | > 128 | > 128 | > 128 | > 128 | > 128 | > 128 | > 128 | MIC (Helicobacter pylori [5]): 8 µg/mL (≈ 22.6 µM); MIC (Helicobacter pylori [6]): 4 µg/mL (≈ 11.3 µM); MIC (Helicobacter pylori [7]): 2 µg/mL (≈ 5.66 µM); viability at 24 h, 0.5 ug/mL [8]: 99%; MIC (Helicobacter pylori [11]): 8 µg/mL (≈ 22.6 µM); viability at 24 h, 0.5 ug/mL [12]: 95%; MIC50 (Helicobacter pylori [13]): 8 µg/mL (≈ 22.6 µM); MIC90 (Helicobacter pylori [13]): 8 µg/mL (≈ 22.6 µM); viability at 24 h, 0.05 ug/mL [14]: 96%; viability at 24 h, 50 ug/mL (AGS (Homo sapiens)): 78%; viability at 24 h, 5 ug/mL [16]: 82%
